Results: ChEMBL document CHEMBL4038331 (J Med Chem, 2017)
pIC50: −log10 of the molar value. Calls of active or inactive are those of the source. The calls are words filed in the database; no cut-off is given here.

Experiments:
[1] = Antioxidant activity assessed as DPPH radical scavenging activity measured every minute for 45 mins; format: functional
Outline: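 DPPH• ethanolic solution diluted to absorbance 0.72 ± 0.02 at 515 nm. Ethanolic test solutions (50–500 μM) were added in triplicate and read at 515 nm. Inhibition was taken against an ethanol blank (100% radical), and IC50 was read from dose–response curves.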

[2] = Antioxidant activity assessed as ABTS radical scavenging activity measured each minute for 15 mins by spectrophotometric analysis; format: functional
Outline: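 ABTS•+ generated from 7 mM ABTS plus potassium persulfate, held 16 h dark at room temperature, then diluted in ethanol to absorbance 0.72 ± 0.02. Ethanolic test solutions (10–500 μM) were added to radical solution in triplicate. Inhibition was taken against an ethanol blank (100% radical), and IC50 was read from dose–response curves.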

[3] = Antioxidant activity assessed as GO radical scavenging activity measured for 30 mins in absence of light; format: functional
Outline: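 Ethanolic GO• (5 mM stock) diluted to absorbance 1.00 ± 0.02 at 428 nm. Test solutions (5–75 μM in ethanol) were added in triplicate and read at 428 nm at room temperature. Inhibition was taken against an ethanol blank (100% radical).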

[4] = Redox potential of compound in Ag/AgCl-NaCl containing phosphate buffer at 0.1 mM at pH 7.4 by cyclic voltammetric analysis
Outline: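 Voltammetry used a glassy carbon working electrode, Pt counter and Ag/AgCl reference. Compound was at 0.1 mM final (10 mM ethanolic stock) in pH 7.4 potassium phosphate electrolyte.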

[5] = Lipophilicity of compound in Ag/AgCl-NaCl containing PET membrane assessed as tranfer potential at pH 7; format: physicochemical
Outline: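 Transfer across a liquid–liquid interface on a microporous PET membrane, with 1,6-dichlorohexane organic phase containing BTPPATPBCl. A gelled 2 mM BTPPACl + 2 mM NaCl reference was used, with 10 mM Tris-HCl pH 7.0 aqueous electrolyte.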

[6] = Iron chelating activity in ammonium acetate buffer assessed as inhibition of [Fe(ferrozine)3]2+ formation at 100 uM at pH 6.7 measured after 10 mins by spectrophotometric analysis
Outline: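 Ferrozine assay in ammonium acetate buffer pH 6.7. Compound (100 μM) plus ammonium iron(II) sulfate (20 μM) for 10 min, read at 562 nm. Ferrozine was added, incubated 10 min at 37 °C, and re-read at 562 nm. The first reading was subtracted, with a DMSO blank and EDTA = 100%. Three experiments.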

[7] = system: Liver; experiment: Drug uptake in rat liver intra-mitochondria at 1 uM in presence of succinate/valinomycin by TPP+-based electrode assay; format: ADME, tissue-based
Outline: (§1)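 TPP+-selective electrode with rat liver mitochondria (0.5 mg/mL) in 120 mM KCl, 10 mM HEPES pH 7.2, 1 mM EGTA at 37 °C with rotenone 1.5 μM. Five 1 μM additions calibrated the electrode, then succinate 10 mM was added, then valinomycin 0.2 μg/mL. The accumulation ratio assumed a matrix volume of ~0.5 μL/mg with a binding correction.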

[8] = system: Liver; experiment: Drug uptake in rat liver extra-mitochondria at 1 uM in presence of succinate/valinomycin by TPP+-based electrode assay; format: ADME, tissue-based; outline: as §1
[9] = system: Liver; experiment: Ratio of drug level in rat liver intra-mitochondria to extra-mitochondria at 1 uM in presence of succinate/valinomycin by TPP+-based electrode assay; format: ADME, tissue-based; outline: as §1
[10] = system: Liver; experiment: Antioxidant activity in rat liver mitochondria assessed as inhibition of ADP/FeSO4-induced lipid peroxidation at 5 uM preincubated for 5 mins followed by ADP/FeSO4 addition; format: functional
Outline: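 Rat liver mitochondria (2 mg) in 100 mM KCl, 10 mM Tris-HCl pH 7.6, with glutamate/malate (5/2.5 mM) at 37 °C. After 5 min with compound (5 μM), peroxidation was started with ADP/0.1 mM FeSO4. The lag phase of O2 consumption was measured by Clark electrode and expressed as % of control. Six experiments.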

[11] = system: Liver; experiment: Induction of basal oxygen consumption under nonphosphorylative conditions in rat liver mitochondria after 5 mins in presence of glutamate/malate; format: functional
Outline: (§2)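 Glutamate/malate (10/5 mM) or succinate (5 mM) was the substrate, with compound 2.5–10 μM for 5 min (state 2). ADP was added (125 nmol glutamate/malate; 75 nmol succinate), then oligomycin 2 μg/mL, then FCCP 1 μM. RCR and ADP/O were calculated. Seven experiments.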

[12] = system: Liver; experiment: Induction of ADP-stimulated respiration in rat liver mitochondria after 5 mins in presence of succinate; format: functional; outline: as §2
[13] = system: HepG2; experiment: Cytotoxicity against human HepG2 cells assessed as reduction in cell density at 0.5 to 100 uM after 48 hrs by SRB assay; format: cell-based; conditions: hepg2, 48 h
[14] = system: HepG2; experiment: Antioxidant activity in human HepG2 cells assessed as reduction in H2O2-induced cell toxicity at 100 uM preincubated for 1 hr followed by H2O2 addition for 48 hrs by SRB assay; format: functional, cell-based
Outline: (§3)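 HepG2 cells, grown in high-glucose DMEM with 10% FBS at 37 °C and 5% CO2, seeded at 2 × 10^4 cells/500 μL. Cells were preincubated with compound, then given 250 μM FeSO4 or 250 μM H2O2. Cell mass was read by SRB (fixed, stained, OD 540 nm) as % of untreated control. Four independent experiments.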

[15] = system: HepG2; experiment: Antioxidant activity in human HepG2 cells assessed as reduction in FeSO4-induced cell toxicity at 100 uM preincubated for 1 hr followed by FeSO4 addition for 48 hrs by SRB assay; format: functional, cell-based; outline: as §3
[16] = system: HepG2; experiment: Cytotoxicity against human HepG2 cells assessed as chromatin condensation at 100 uM after 48 hrs Hoechst 33342-staining based epifluorescence microscopic analysis; format: cell-based; conditions: hepg2, 48 h
Outline: (§4)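 HepG2 cells on coverslips (8 × 10^4 cells/2 mL) were treated 48 h. In the last 30 min, cells were stained with TMRM (100 nM) and Hoechst 33342 (1 μg/mL) in HBSS pH 7.4 at 37 °C in the dark. Live cells were imaged by fluorescence microscopy, four random fields per well, three experiments.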

[17] = system: HepG2; experiment: Cytotoxicity against human HepG2 cells assessed as mitochondrial depolarization at 100 uM after 48 hrs TMRM-staining based epifluorescence microscopic analysis; format: cell-based; conditions: hepg2, 48 h; outline: as §4
[18] = system: HepG2; experiment: Antioxidant activity in human HepG2 cells assessed as intracellular GSH content per ug of protein at 100 uM after 48 hrs by HPLC analysis (reference value: 17.81 nmol); format: functional
[19] = system: HepG2; experiment: Cytotoxicity against human HepG2 cells assessed as depletion of intracellular GSH content at 100 uM after 48 hrs by HPLC analysis; format: cell-based; conditions: hepg2, 48 h
Outline: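 HepG2 cells (4 × 10^5 per 100 mm dish) were incubated 48 h, collected and stored at −80 °C in PBS. Reduced GSH was measured by reverse-phase HPLC with detection at 515 nm and expressed as nmol GSH/μg protein. Four experiments.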

[20] = system: Liver; experiment: Induction of basal respiration in rat liver mitochondria measured 5 mins after ADP phosphorylation in presence of glutamate/malate; format: functional; outline: as §2
[21] = system: Liver; experiment: Increase in oligomycin-inhibited respiration in rat liver mitochondria after 5 mins in presence of glutamate/malate; format: functional; outline: as §2
[22] = system: Liver; experiment: Increase in oligomycin-inhibited respiration in rat liver mitochondria after 5 mins in presence of succinate; format: functional; outline: as §2
[23] = system: Liver; experiment: Induction of basal respiration in rat liver mitochondria measured 5 mins after ADP phosphorylation in presence of succinate; format: functional; outline: as §2
[24] = system: Liver; experiment: Induction of basal oxygen consumption under nonphosphorylative conditions in rat liver mitochondria after 5 mins in presence of succinate; format: functional; outline: as §2
[25] = system: Liver; experiment: Induction of ADP-stimulated respiration in rat liver mitochondria after 5 mins in presence of glutamate/malate; format: functional; outline: as §2
[26] = system: Liver; experiment: Decrease in oxidative phosphorylation efficiency in rat liver mitochondria assessed as reduction in coupling between ATP systhesis and oxygen consumption after 5 mins in presence of glutamate/malate; format: functional; outline: as §2
[27] = system: Liver; experiment: Decrease in oxidative phosphorylation efficiency in rat liver mitochondria assessed as reduction in coupling between ATP systhesis and oxygen consumption after 5 mins in presence of succinate; format: functional; outline: as §2
[28] = system: Liver; experiment: Decrease in oxidative phosphorylation efficiency in rat liver mitochondria assessed as reduction in respiratory control ratio after 5 mins in presence of glutamate/malate; format: functional; outline: as §2

CS(=O)(=O)[O-].O=C(/C=C/c1cc(O)c(O)c(O)c1)NCCCCCC[P+](c1ccccc1)(c1ccccc1)c1ccccc1
pIC50 [1]: 4.72
pIC50 [2]: 4.91
pIC50 [3]: 5.51
Activity [4]: 0.034 V
Activity [5]: 0.498 V
inhibition [6]: Active
Drug uptake [7]: 2 mM
Drug uptake [8]: 2.4 µM
Ratio [9]: 2100
inhibition [10]: Active
Activity [11]: Dose-dependent effect
Activity [12]: Dose-dependent effect
Activity [13]: Non-Toxic
inhibition [14]: Active
inhibition [15]: Active
Activity [16]: Non-Toxic
Activity [17]: Non-Toxic
Activity [18]: 26.94 nmol
Activity [19]: Non-Toxic
Activity [20]: Dose-dependent effect
Activity [21]: Dose-dependent effect
Activity [22]: Dose-dependent effect
Activity [23]: Dose-dependent effect
Activity [24]: Dose-dependent effect
Activity [25]: Dose-dependent effect
Activity [26]: Dose-dependent effect
Activity [27]: Dose-dependent effect
Activity [28]: Dose-dependent effect
